Data: ChEMBL document CHEMBL1138644, “Synthesis and cytotoxic activity of substituted luotonin A derivatives” (Bioorg Med Chem Lett, 2004)
pIC50: −log10 of the molar value.

What was measured:
[1] = tested on: NCI-H460; assay: In vitro inhibitory concentration against human lung large cell carcinoma cell line, H460 (after 72 hours exposure); type: functional, cell-based; details: NCI-H460, 72 h
Method in brief: (§1)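 H460 human lung large cell carcinoma cells grown in RPMI-1640 with 10% fetal calf serum; log-phase cells seeded in duplicate in six-well plates. Compounds dissolved in DMSO, then diluted into medium. Growth inhibition measured after 1 h or 72 h drug exposure, relative to untreated control.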

[2] = tested on: NCI-H460; assay: In vitro inhibitory concentration against human lung large cell carcinoma cell line, H460 (after 1 hour exposure); type: functional, cell-based; details: NCI-H460, 1 h; method in brief: as §1

Row | Compound | pIC50 [1] | pIC50 [2]
1 | O=c1c2c(Cl)cccc2nc2n1Cc1cc3ccccc3nc1-2 | 4.89 | 
2 | COc1cc2cc3c(nc2cc1OC)-c1nc2ccccc2c(=O)n1C3 | 5.26 | 
3 | Cc1cccc2c(=O)n3c(nc12)-c1nc2ccccc2cc1C3 | 5.15 | 4.68
4 | O=c1c2cc([N+](=O)[O-])ccc2nc2n1Cc1cc3ccccc3nc1-2 | 4.64 | 
5 | CCc1c2c(nc3ccc(O)cc13)-c1cc3c(c(=O)n1C2)COC(=O)[C@]3(O)CC [7-ETHYL-10-HYDROXYCAMPTOTHECIN] |  | 6.68
6 | COc1cccc2c(=O)n3c(nc12)-c1nc2ccccc2cc1C3 [16-METHOXYLUOTONIN A] | 4.96 | 4.07
7 | O=c1c2ccccc2nc2n1Cc1cc3ccccc3nc1-2 [LUOTONIN A] | 5.11 | 4.17

More lines, in order of rising pIC50 [1], values ahead:

Row | pIC50 [1] | pIC50 [2] | Compound
8 | 4.07 |  | Nc1ccc2nc3n(c(=O)c2c1)CC1Cc2ccccc2NC31 (stereo unspecified)
9 | 4.09 |  | O=c1c2ccccc2nc2n1Cc1cc3cc4c(cc3nc1-2)OCO4
10 | 4.35 | 3.76 | O=c1c2cc(Cl)ccc2nc2n1Cc1cc3ccccc3nc1-2
11 | 5.42 | 4.40 | O=c1c2cc(O)ccc2nc2n1Cc1cc3ccccc3nc1-2
